High-throughput results (PubChem)
KCNK9 inh: blocks the human KCNK9 two-pore domain potassium channel. HEK293 KCNK9, FluxOR thallium flux fluorescence; stronger effect = lower value. B-score at 10 µM. 1.2% of 310,000 active. AID 488922;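 active = ratio B-score over 3 SD below the library mean, with starting fluorescence within 5 SD of its mean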;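 note: negative B-score means less thallium flux so channel inhibition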
KCNQ1 block: inhibitors of human KCNQ1 potassium channel. P51787. CHO-K1 KCNQ1, FluxOR thallium flux fluorescence; stronger effect = higher value. B-score at 10 µM. 1.3% of 310,000 active;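 active = compounds whose thallium flux B-score, printed positive for inhibition, exceeds three library SD while starting fluorescence stays within three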;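 note: channel opened by potassium depolarization with thallium stimulus after 20 min compound exposure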
hERG protect: compounds protecting human hERG from proarrhythmic drug block; 0.51% of 310,000 active; AID 1511; activation (rescue from dofetilide block), less the hit threshold, % at 10 µM; CHO-hERG, FluxOR thallium flux, dofetilide IC70 present;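 active = activation above the mean of controls blocked by dofetilide plus 5 SD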;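 note: thallium influx through hERG after potassium depolarization seen as dye fluorescence rise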
Kir21 inh: blocks the mouse Kir2.1 inward-rectifier potassium channel | HEK293-Kir2.1, FluxOR thallium flux fluorescence; stronger effect = lower value | B-score at 10 µM | 0.85% of 310,000 active;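 active = fluorescence ratio B-score at or below minus 3 SD of library scores, with starting-brightness B-score within 2 SD, cut at about -4.2 in these data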;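 note: channel flux triggered by added potassium and thallium sulfate stimulus; B-score of peak minus minimum fluorescence over baseline after thallium stimulus; more negative B-score means stronger Kir2.1 block with less thallium influx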
KCNQ1 pot: potentiates or activates the human KCNQ1 potassium channel; CHO-K1 KCNQ1, thallium flux FluxOR fluorescence; stronger effect = higher value; B-score at 10 µM; 0.35% of 310,000 active; AID 2648;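 active = fluorescence ratio B-score, a plate-corrected score, at least three library SD, with initial intensity B-score within 5 SD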
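assay system = KCNQ1-transfected CHO-K1 cells | medium = assay buffer with matched DMSO | probe or stimulus = depolarizing K+/Tl+ stimulus, K2SO4 and Tl2SO4 each 12.5 mM in 5x stock | dosing = single dose | incubation = dye 90 min, compound 20 min, room temperature | detection = kinetic FluxOR fluorescence, 10 s baseline plus 110 s post-stimulus | evaluation = ratio B score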
KCNK3 inh: human KCNK3 channel inhibition, primary screen | AID 602410 | O14649 | CHO-KCNK3 thallium flux, FluxOR fluorescence; stronger effect = lower value | B-score at 10 µM | 0.84% of 340,000 active;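 active = B-score under library mean minus 4 SD, starting fluorescence ratio at most library mean plus 5 SD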;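 note: more negative B-score means stronger inhibition of thallium flux through KCNK3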
* = called active by the depositor; i = inactive; · = no result given. Only some compounds are listed: those with a hit (about 3.7% of all), similar ones and a draw of the others.

SMILES | KCNK9 inh | KCNQ1 block | hERG protect | Kir21 inh | KCNQ1 pot | KCNK3 inh
COc1cc(OC)c(NC(=O)c2cc3ccccc3cc2O)cc1Cl | · | · | · | · | · | -9.2*
CN(C)CCCOC(=O)c1sc2ccccc2c1Cl | i | i | -8 | -7.3* | i | i
COc1cc(C)c(C)cc1S(=O)(=O)n1c(C)nc2ccccc21 | i | i | -8 | -5.1* | i | i
COc1ccccc1CNC(c1ccccc1)c1ccccc1 | i | i | -13 | -2.8 | i | i
NCc1ccccc1CS(=O)(=O)N1CCOCC1 | · | · | · | · | · | i
Cc1cc(C)c(C)c(S(=O)(=O)Nc2ccccc2C(=O)NCCCN2CCOCC2)c1C | i | i | -13 | 0.01 | i | i
COc1ccccc1N1CCN(C(=S)Nc2ccccc2)CC1 | i | i | -12 | 0.7 | i | i
C[C@H](NC(=O)OC(C)(C)C)c1nnc(SCC(=O)Nc2cccc(Cl)c2)o1 | i | i | -6 | -4.3* | i | i
O=C1CC(N2CCSCC2)C(=O)N1c1cccc(Cl)c1 (configuration not stated) | i | i | -1 | 1.2 | i | i
Cc1cc(C)n(CCOc2ccc(Cl)cc2Cl)n1 | i | i | 9.2* | -1.3 | i | i
C(=C\c1nc(N2CCCC2)c2ccccc2n1)/c1ccccc1 | -7.2* | i | -18 | 0.44 | i | i
O=C(NCCc1ccccc1)C(=O)NCC1CCNCC1 | i | i | 4.6* | 0.27 | i | ·
COC(=O)c1ccc(C2C(C#N)=C(N)Oc3cc(O)ccc32)cc1 (configuration not stated) | i | i | 61* | 1.2 | i | i
O=C(CSc1ccccc1)Nc1ccccc1N1CCOCC1 | i | i | -10 | -8.5* | i | i
COc1cc2c(c(OC)c1O)C(=O)CO2 | i | i | -4 | 0.37 | i | i
CN(C)CCCOC(=O)c1ccc(Cl)cc1 | i | i | 4.8* | 0.37 | i | i
O=C(Nc1ccccn1)c1ccc(Cl)c([N+](=O)[O-])c1 | i | i | -9 | 0.09 | i | i
Cc1ccc(N2C(=O)C3C4C=CC(CNC(=S)Nc5cccc(Cl)c5)(O4)C3C2=O)cc1 (configuration not stated) | i | i | -8 | -1.2 | i | i
CCC[C@@H](CNC)NC[C@H](Cc1ccccc1)NCCCCc1ccccc1 | i | i | -11 | -4.5* | i | i
O=[N+]([O-])c1ccc(NC(=S)NCCc2ccccc2)cc1 | i | 6* | -19 | -0.52 | i | i
CCn1c(SCC(N)=O)nc2c(c1=O)C1(CCCC1)Cc1ccccc1-2 | -6.7* | i | -4 | -3.2 | i | i
CN(Cc1ccccc1F)C(=O)c1sccc1-c1ccccc1 | i | i | -12 | -12* | i | i
CC(=O)c1ccc(N2CCN(C(=O)/C=C/c3ccc(S(=O)(=O)NCc4ccco4)cc3)CC2)cc1 | i | i | 4.9* | 0.05 | i | i
O=C(NC(=S)Nc1ccccc1N1CCOCC1)c1cccs1 | i | i | 3 | -0.3 | i | i
CCOC(=O)c1sc2ncnc(NCC(c3cccs3)N(C)C)c2c1C (configuration not stated) | i | i | 20* | 2.5 | 55* | i
SMILES | KCNK9 inh | KCNQ1 block | hERG protect | Kir21 inh | KCNQ1 pot | KCNK3 inh
CCCOc1ccc(/C=C/C(=O)Nc2ccc([N+](=O)[O-])cc2)cc1 | i | 7* | -16 | -0.67 | i | i
CCOC(=O)c1cc(C#N)c(SCc2cccc3ccccc23)nc1C | i | i | -7 | 0.57 | i | i
CC(C)(C)c1ccccc1OCCOCCNCc1ccccc1 | i | i | -7 | -9.3* | i | i
O=C(N/N=C/c1ccccn1)c1sc2ccccc2c1Cl | i | i | 4 | -0.14 | 17* | i
O=C(NCc1cccc(Cl)c1)c1ccc(CS(=O)Cc2ccccc2Cl)o1 (configuration not stated) | i | i | -4 | -0.34 | i | i
Cc1ccc(S(=O)(=O)N2CCCCC2)cc1NC(=O)c1cc(F)c(F)c(F)c1F | · | · | · | · | · | i
CN1CCN(C(c2ccccc2)c2ccc(Cl)cc2)CC1 (configuration not stated) | · | · | · | · | · | i
CCOc1ccc(N=Nc2cc(C(C)C)ccc2O)cc1 | i | i | 9.1* | 1.6 | i | i
CCOc1cc(CNC2CCCC2)c(Cl)cc1OCC(=O)Nc1ccccc1 | i | i | -7 | -4.5* | i | i
COc1cc(NC(=O)CSc2nc(C)c(C)c(C)n2)cc(OC)c1 | i | i | 7.5* | 0.23 | i | i
CCOc1ccc(-n2cnc3sc(C)c(C)c3c2=O)cc1 | i | i | 5.6* | -0.06 | i | i
CCN1C(=O)C(CC(=O)Nc2ccc(OC)cc2)N(CCc2ccc(OC)cc2)C1=S (configuration not stated) | i | 6* | -26 | 0 | i | i
Cc1ccc(NC(=S)N(CCN(C)C)C(C)c2ccco2)cc1C (configuration not stated) | i | i | -6 | -0.16 | i | i
CCN1/C(=C\C=C(C(C)=O)C(C)=O)Sc2ccccc21 | i | 8* | -22 | -7.3 | i | i
O=C1OC(c2ccc3c(c2)OCO3)N(C(=O)c2ccc(Cl)c(Cl)c2)c2ccccc21 (configuration not stated) | -7.5* | i | -7 | -0.55 | i | i
O=C(Cc1c[nH]c2ccccc12)NCC(=O)Nc1ccc(F)c(F)c1F | · | · | · | · | · | i
CCN1CCN(C(c2cccs2)C(C)NC(=S)Nc2cc(C)ccc2C)CC1 (configuration not stated) | i | i | -7 | -5.5* | i | i
O=C(COC(=O)c1cc(Cl)cc(Cl)c1)NCc1ccco1 | · | · | · | · | · | i
O=C(NNC(=O)c1ccco1)c1ccc(NS(=O)(=O)c2cccs2)cc1 | i | i | -5 | -0.42 | i | i
Oc1c(Br)cc(Br)cc1C=Nc1ccc2[nH]ncc2c1 | -7.7* | i | 5.4* | -3.5 | 10* | i
O=C(NCCc1ccccc1)c1ccc(NC(=O)C2CCCC2)cc1 | · | · | · | · | · | i
Cc1ccc(NC(=O)CN(C)C(=O)C2CCC2)cc1 | · | · | · | · | · | i
CC(C)C[C@H](NC(=O)N1c2ccccc2NC(=O)[C@@H]1C(C)C)C(=O)N[C@@H](Cc1ccccc1)C(=O)O | i | i | -4 | -1.1 | i | i
